ChEMBL document CHEMBL1909566, “Diverse metabolic profiles of a Streptomyces strain isolated from a hyper-arid environment” (2011)
In brackets after ≈: the same amount, converted by molar mass.

Experiments:
Type in all cases: functional
[1] = system: Staphylococcus aureus; assay: Antibacterial activity against Staphylococcus aureus ATCC 25293 after 18 hrs by […]; conditions: ATCC 25923, 18 h, in the assay text read “ATCC 25923” for “ATCC 25293”
Method in brief: (§1)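 Compounds were first screened by agar diffusion, with filter-paper disks of ampicillin (10 μg), oxolinic acid (2 μg) or oxytetracycline (30 μg) as positive controls. For MICs, strains were grown in Müller-Hinton broth to early stationary phase and diluted to OD600 = 0.005. Compound dilutions were added in DMSO (final 10%). Growth was read at OD620 after 18 h at 37 C, in duplicate with two independent cultures.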

[2] = system: Listeria monocytogenes; assay: Antibacterial activity against Listeria monocytogenes ATCC 19115 after 18 hrs by […]; conditions: ATCC 19115, 18 h; method in brief: as §1
[3] = system: Escherichia coli; assay: Antibacterial activity against Escherichia coli ATCC 25922 after 18 hrs by […]; conditions: ATCC 25922, 18 h; method in brief: as §1
[4] = system: Bacillus subtilis; assay: Antibacterial activity against Bacillus subtilis NCTC 2116 after 18 hrs by […]; conditions: NCTC 2116, 18 h; method in brief: as §1
[5] = system: Vibrio parahaemolyticus; assay: Antibacterial activity against Vibrio parahaemolyticus NCTC 10441 after 18 hrs by […]; conditions: NCTC 10441, 18 h; method in brief: as §1

| MIC [1] [µg/mL] | MIC [2] [µg/mL] | MIC [3] [µg/mL] | MIC [4] [µg/mL] | Structure (SMILES) | MIC [5] [µg/mL] |
| --- | --- | --- | --- | --- | --- |
| 0.4 (≈ 0.908 µM) | 6.3 (≈ 14.3 µM) | > 20 | 3.1 (≈ 7.04 µM) | CC/C=C/[C@H]1C/C=C/C=C\[C@H](O)C[C@@H](O)[C@@H](C)/C=C/C[C@@H](C)/C=C/C=C(C)/C=C/C(=O)O1 [CHAXALACTIN A] | 12.5 (≈ 28.4 µM) |
| 0.2 (≈ 0.438 µM) | 5 (≈ 10.9 µM) | > 20 | 5 (≈ 10.9 µM) | CC/C=C/[C@H]1C/C=C/C=C\[C@H](O)[C@@H](O)[C@@H](O)[C@@H](C)/C=C/C[C@@H](C)/C=C/C=C(C)/C=C/C(=O)O1 [CHAXALACTIN B] | 20 (≈ 43.8 µM) |
| 0.8 (≈ 1.7 µM) | 6.3 (≈ 13.4 µM) | > 20 | 6.3 (≈ 13.4 µM) | CC/C=C/[C@H]1C/C=C/C=C\[C@H](OC)[C@@H](O)[C@@H](O)[C@@H](C)/C=C/C[C@@H](C)/C=C/C=C(C)/C=C/C(=O)O1 [CHAXALACTIN C] | 12.5 (≈ 26.6 µM) |
